# Results taken from ChEMBL document CHEMBL1137547, “Synthesis and antifungal activities of novel 2-aminotetralin derivatives” (2007).
# Assays:
# Type in all cases: functional
# Fonsecaea compacta = experiment: Antifungal activity against Fonsecaea compacta
# Procedure, shortened: (§1)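 NCCLS broth serial dilution in RPMI 1640 buffered with 0.165 M MOPS. Compounds were dissolved in DMSO and serially diluted in medium. Strains came from ATCC or clinical isolates. The growth MIC for filamentous fungi was read at 7 d, taken as the lowest concentration giving ≥80% turbidity inhibition versus the growth control.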
# Trichophyton rubrum = experiment: Antifungal activity against Trichophyton rubrum
# Procedure, shortened: (§2)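 Dermatophytes were tested by NCCLS serial dilution in RPMI 1640 with 0.165 M MOPS and incubated at 28 °C. Compounds were dissolved in DMSO and diluted in medium. Strains came from ATCC or clinical isolates. The MIC was read at 7 d as the lowest concentration reducing turbidity by ≥80% relative to the drug-free control.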
# Microsporum = experiment: Antifungal activity against Microsporum gypseum; procedure, shortened: as §2
# Candida albicans = experiment: Antifungal activity against Candida albicans after 24 hrs
# Procedure, shortened: (§3)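 Candida yeasts were tested by NCCLS microdilution in RPMI 1640 buffered with 0.165 M MOPS and incubated at 35 °C. Compounds were dissolved in DMSO and serially diluted in medium. Isolates came from ATCC or the clinic. The MIC was read at 24 h as the lowest concentration achieving ≥80% growth inhibition versus the control.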
# Candida parapsilosis = experiment: Antifungal activity against Candida parapsilosis after 24 hrs; details: Lodderomyces parapsilosis; procedure, shortened: as §3
# Aspergillus fumigatus = experiment: Antifungal activity against Aspergillus fumigatus; procedure, shortened: as §1
# Cryptococcus neoformans = experiment: Antifungal activity against Cryptococcus neoformans after 72 hrs
# Procedure, shortened: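 Cryptococcus neoformans was tested by NCCLS serial dilution in MOPS-buffered (0.165 M) RPMI 1640 at 35 °C. Compounds were dissolved in DMSO and diluted in medium. The MIC was read at 72 h as the lowest concentration giving turbidity inhibition of ≥80% relative to the growth control.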
Compound,MIC (Fonsecaea compacta) [µM],MIC (Trichophyton rubrum) [µM],MIC (Microsporum) [µM],MIC (Candida albicans) [µM],MIC (Candida parapsilosis) [µM],MIC (Aspergillus fumigatus) [µM],MIC (Cryptococcus neoformans) [µM]
Oc1cccc2c1CC(NCc1ccccc1)CC2 (centres undefined),32,0.5,32,64,> 64,> 64,> 64
CCCCCCCCCCCCCCCCCCNC1CCc2c(cccc2OC)C1 (centres undefined),64,32,16,> 64,> 64,> 64,> 64
CCCCCCCCCCCCCCCCCCNC1CCc2cc(OC)ccc2C1 (centres undefined),> 64,8,> 64,64,> 64,> 64,> 64
CCCCCCCCCCCCCCCCCCNC1CCc2ccc(OC)cc2C1 (centres undefined),> 64,8,64,> 64,> 64,> 64,> 64
CCCCCCCCCCCCCCCCCCNC1CCc2cccc(OC)c2C1 (centres undefined),> 64,2,64,> 64,> 64,> 64,64
CCCCCCCCCCCCCCCCCCNC1CCc2c(O)cccc2C1 (centres undefined),> 64,16,> 64,64,> 64,> 64,> 64
CCCCCCCCCCCCCCCCCCNC1CCc2cc(O)ccc2C1 (centres undefined),> 64,8,64,32,> 64,> 64,> 64
CCCCCCCCCCCCCCCCCCNC1CCc2ccc(O)cc2C1 (centres undefined),64,2,> 64,16,> 64,> 64,> 64
Oc1ccc2c(c1)CCC(NCc1ccccc1)C2 (centres undefined),> 64,8,> 64,64,> 64,> 64,> 64
Oc1cccc2c1CCC(Nc1ccccc1)C2 (centres undefined),> 64,8,> 64,> 64,> 64,> 64,> 64
COc1cccc2c1CC(NCc1ccccc1)CC2 (centres undefined),> 64,32,4,> 64,> 64,> 64,> 64
Oc1cccc2c1CCC(NCc1ccccc1)C2 (centres undefined),> 64,0.125,> 64,64,> 64,> 64,> 64
COc1ccc(NC2CCc3cccc(OC)c3C2)cc1 (centres undefined),> 64,32,16,> 64,> 64,> 64,> 64
COc1cccc2c1CCC(Nc1ccccc1)C2 (centres undefined),> 64,2,32,> 64,> 64,> 64,> 64
COc1ccc2c(c1)CCC(Nc1ccccc1)C2 (centres undefined),> 64,0.5,32,> 64,> 64,> 64,> 64
COc1ccc(NC2CCc3ccc(O)cc3C2)cc1 (centres undefined),> 64,0.5,32,> 64,64,> 64,> 64
COc1ccc2c(c1)CC(Nc1ccccc1)CC2 (centres undefined),> 64,4,64,> 64,> 64,> 64,64
Oc1cccc2c1CC(Nc1ccccc1)CC2 (centres undefined),64,4,32,> 64,> 64,> 64,32
CCCCCCCCCCCCCCNC1CCc2ccc(OC)cc2C1 (centres undefined),64,0.0625,4,4,> 64,> 64,16
CCCCCCCCCCCCCCNC1CCc2cccc(OC)c2C1 (centres undefined),32,0.5,2,4,16,> 64,32
COc1ccc2c(c1)CCC(Nc1ccc(Cl)cc1)C2 (centres undefined),> 64,1,16,> 64,> 64,> 64,> 64

Compound,MIC (Fonsecaea compacta) [µM],MIC (Trichophyton rubrum) [µM],MIC (Microsporum) [µM],MIC (Candida albicans) [µM],MIC (Candida parapsilosis) [µM],MIC (Aspergillus fumigatus) [µM],MIC (Cryptococcus neoformans) [µM]
COc1cccc2c1CC(Nc1ccccc1)CC2 (centres undefined),> 64,4,32,> 64,> 64,> 64,> 64
CCCCCCCCCCCCCCNC1CCc2c(O)cccc2C1 (centres undefined),> 64,0.5,4,8,> 64,> 64,8
CCCCCCCCCCCCCCNC1CCc2cc(O)ccc2C1 (centres undefined),> 64,0.5,2,2,32,> 64,> 4
Oc1ccc2c(c1)CC(Nc1ccccc1)CC2 (centres undefined),32,8,16,32,> 64,> 64,16
COc1ccc2c(c1)CCC(NCc1ccccc1)C2 (centres undefined),> 64,16,> 64,30,> 64,> 64,> 64
COc1ccc(NC2CCc3cccc(O)c3C2)cc1 (centres undefined),> 64,2,16,> 64,> 64,> 64,> 64
COc1ccc2c(c1)CC(NCc1ccccc1)CC2 (centres undefined),> 64,4,> 64,64,> 64,> 64,> 64
Oc1ccc2c(c1)CC(NCc1ccccc1)CC2 (centres undefined),> 64,16,> 64,64,> 64,> 64,> 64
COc1ccc(NC2CCc3cc(OC)ccc3C2)cc1 (centres undefined),> 64,8,8,> 64,> 64,> 64,> 64
CCCCCCCCCCCCCCNC1CCc2ccc(O)cc2C1 (centres undefined),8,0.5,4,4,4,> 64,8
COc1ccc(NC2CCc3c(O)cccc3C2)cc1 (centres undefined),> 64,0.25,16,> 64,32,> 64,> 64
COc1ccc(NC2CCc3cc(O)ccc3C2)cc1 (centres undefined),> 64,0.5,16,> 64,64,> 64,64
COc1ccc2c(c1)CC(Nc1ccc(Cl)cc1)CC2 (centres undefined),> 64,16,16,> 64,> 64,> 64,> 64
CCCCCCCCCCCCCCNC1CCc2cc(OC)ccc2C1 (centres undefined),> 64,16,> 64,32,> 64,> 64,64
Oc1ccc2c(c1)CCC(Nc1ccccc1)C2 (centres undefined),64,8,32,64,64,> 64,64
COc1ccc(NC2CCc3ccc(OC)cc3C2)cc1 (centres undefined),64,0.5,16,> 64,> 64,> 64,> 64
CCCCCCCCCCCCCCCCCCNC1CCc2cccc(O)c2C1 (centres undefined),64,2,> 64,> 64,> 64,> 64,> 64
COc1ccc(NC2CCc3c(cccc3OC)C2)cc1 (centres undefined),> 64,2,8,> 64,> 64,> 64,> 64
CCCCCCCCCCCCCCNC1CCc2cccc(O)c2C1 (centres undefined),16,0.125,4,16,64,16,32
COc1cccc2c1CCC(Nc1ccc(Cl)cc1)C2 (centres undefined),> 64,2,16,> 64,> 64,> 64,> 64
COc1cccc2c1CCC(NCc1ccccc1)C2 (centres undefined),32,16,64,32,> 64,> 64,64
